Measurements: article PMC6690763 (Bioorganic & medicinal chemistry letters, 2019)

Assays:
[1] = plasma stability, mouse; format: in vitro ADME
[2] = plasma stability, human; format: in vitro ADME
[3] = system: latent EBV in MutuI cells; assay: EBV lytic reactivation, MutuI cell based assay; parameters: species or system Epstein-Barr virus; settings: for potency in EBV reactivation relative to 12: analogs of 12
[4] = solubility on formulation; format: physicochemical; settings: for solubility when formulated: 10% DMSO/ 10% solutol/ 80% PBS formulation mixture; for water solubility (ease of formulation): PEG moiety instead of methoxy in the B ring
[5] = system: latent EBV in SNU719 gastric carcinoma tumors; assay: SNU719 gastric carcinoma xenograft, BZLF1 immunoblot of tumors; format: in vivo; settings: NSG mice, 30 mg/kg i.p. once per day, 4 days
Summary of the method: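 SNU719 gastric carcinoma cells (1×10^7) injected subcutaneously into left and right flanks of NSG mice (both sexes, 8-10 weeks old). From 28 days post-injection, test compound given i.p. at 30 mg/kg once daily; controls were vehicle (5% DMSO/5% Solutol) and PBS. Tumors collected after 4 days of treatment and homogenized. Immunoblot for lytic BZLF1 (Z), with β-actin as loading control.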

[6] = system: latent EBV; assay: cell based reactivation, Western blot analysis; parameters: species or system Epstein-Barr virus; settings: compared with methoxy substituted counterparts; data not shown
[7] = liver microsomal stability, mouse; format: in vitro ADME; settings: microsomes
[8] = liver microsomal stability, human; format: in vitro ADME; settings: microsomes
[9] = system: EBV-positive cells; settings: combination with Ganciclovir; cited from earlier work
[10] = system: latent EBV in MutuI cells; settings: typical; cited from earlier work

COc1ccc(C2c3[nH]c4ccc(Cl)cc4c3CCN2C(=O)c2cccc(OC)c2)cc1 (stereo not drawn) [Compound 12]
Plasma Stability Mouse [1]: >6 h | Plasma Stability Human [2]: >6 h

COc1ccc(C2c3[nH]c4ccc(Cl)cc4c3CCN2C(=O)c2cccc(CN3CCOCC3)c2)cc1 (stereo not drawn) [Compound 18]
potency in EBV reactivation relative to 12 [3]: maintained potency | solubility when formulated [4]: more soluble

O=C(c1cccc(CN2CCOCC2)c1)N1CCc2c([nH]c3ccc(Cl)cc23)C1c1ccc(Cl)cc1 (stereo not drawn) [Compound 19]
potency in EBV reactivation relative to 12 [3]: maintained potency | solubility when formulated [4]: more soluble

COc1cccc(C(=O)N2CCc3c([nH]c4ccc(Cl)cc34)C2c2ccc(O)cc2)c1 (stereo not drawn) [Compound 20]
potency in EBV reactivation relative to 12 [3]: maintained potency | solubility when formulated [4]: more soluble | EBV reactivation in tumors (presence of lytic protein BZLF1) [5]: modestly reactivates EBV

COCCOCCOCCOc1ccc(C2c3[nH]c4ccc(Cl)cc4c3CCN2C(=O)Nc2ccccc2C(=O)OC)cc1 (stereo not drawn) [Compound 21]
water solubility (ease of formulation) [4]: significantly improved water solubility | activity by Western blot analysis [6]: comparable activity to their methoxy substituted counterparts

COCCOCCOCCOc1ccc(C2c3[nH]c4ccc(Cl)cc4c3CCN2C(=O)Nc2ccccc2Cl)cc1 (stereo not drawn) [Compound 22]
water solubility (ease of formulation) [4]: significantly improved water solubility | activity by Western blot analysis [6]: comparable activity to their methoxy substituted counterparts

COC(=O)c1ccccc1NC(=O)N1CCc2c([nH]c3ccc(Cl)cc23)C1c1ccc(OC)cc1 (stereo not drawn) [Compound C60]
EC50 ([3]; human gammaherpesvirus 4, MUTU-I, read-out: potency in cells): 150 to 200 nM | Plasma Stability Mouse [1]: >6 h | Plasma Stability Human [2]: >6 h | Liver Microsomal Stability Mouse CLint [7]: < 0.5 | Liver Microsomal Stability Human CLint [8]: 0.93 | synergy with GCV in killing EBV-positive cells [9]: functions synergistically with Ganciclovir (GCV) to selectively kill EBV-positive cells

CCCC(=O)[O-].[Na+] [NaB, sodium butyrate]
concentration required to trigger the latent to lytic switch [10]: millimolar concentrations

CCCCCCCCCCCCCC(=O)O[C@@H]1[C@@H](C)[C@@]2(O)[C@@H](C=C(CO)C[C@]3(O)C(=O)C(C)=C[C@@H]23)[C@@H]2C(C)(C)[C@]12OC(C)=O [TPA, 12-O-tetradecanoylphorbol-13-acetate]
concentration required to trigger the latent to lytic switch [10]: millimolar concentrations
